According to ChEMBL document CHEMBL4219124, “Alleviating CYP and hERG liabilities by structure optimization of dihydrofuran-fused tricyclic benzo[d]imidazole series - Potent, selective and orally efficacious microsomal prostaglandin E synthase-1 (mPGES-1) inhibitors: Part-2” (Bioorg Med Chem Lett, 2018):

Tests used:
[1] = Half life in Sprague-Dawley rat at 10 mg/kg, po; format: ADME, organism-based; conditions: in vivo
Method in brief: (§1)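 Half-life calculated from plasma profiles after oral dosing at 10 mg/kg. Rat: male Sprague-Dawley, 0.5% methylcellulose suspension, n = 3. Dog and cynomolgus monkey: Tween 80 (2.5 μL/mL) + 0.5 (w/v) MC suspension.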

[2] = Tmax in Dunkin-Hartley guinea pig at 10 mg/kg, po; format: ADME, organism-based, Cavia porcellus; conditions: in vivo
Method in brief: (§2)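 Tmax from oral 10 mg/kg dosing. Rat: male Sprague-Dawley, 0.5% MC suspension, n = 3. Guinea pig: 20% NMP + 0.5% MC suspension, n = 3. Dog and monkey: 2.5 μL/mL Tween 80 + 0.5% MC suspension.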

[3] = Tmax in Sprague-Dawley rat at 10 mg/kg, po; format: ADME, organism-based; conditions: in vivo; method in brief: as §2
[4] = Oral bioavailability in Sprague-Dawley rat at 10 mg/kg; format: ADME, organism-based; conditions: in vivo
Method in brief: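 Plasma PK after 1 mg/kg i.v. and 10 mg/kg p.o.; %F from both routes. Rat: male Sprague-Dawley, oral 0.5% methylcellulose suspension, i.v. 20% NMP/20% ethanol/60% PEG 200, n = 3. Dog oral: Tween 80 2.5 μL/mL + 0.5% MC suspension. Monkey oral: same Tween/MC suspension; i.v. 10% NMP/10% ethanol/10% PEG/70% PEG200-water premix.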

[5] = Apparent volume of distribution in cynomolgus monkey at 1 mg/kg, iv; format: ADME, organism-based, Macaca fascicularis; conditions: in vivo, read-out: Vz
Method in brief: (§3)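 Intravenous dose of 1 mg/kg; clearance and Vz derived from the i.v. arm. Rat (male Sprague-Dawley) vehicle 20% NMP + 20% ethanol + 60% PEG 200, mean ± SD (n = 3). Dog vehicle 20% NMP + 20% EtOH + 10% PG + 50% PEG 200:water (3:2). Monkey vehicle 10% NMP + 10% ethanol + 10% PEG + 70% PEG200:water (3:2).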

[6] = Apparent volume of distribution in Sprague-Dawley rat at 1 mg/kg, iv; format: ADME, organism-based; conditions: in vivo, read-out: Vz; method in brief: as §3
[7] = Half life in cynomolgus monkey at 10 mg/kg, po; format: ADME, organism-based, Macaca fascicularis; conditions: in vivo; method in brief: as §1
[8] = Metabolic stability in rat liver microsomes assessed as parent compound remaining at 1 uM after 60 mins in presence of NADPH by LC-MS/MS analysis; format: ADME, microsome; conditions: read-out: Stability
Method in brief: (§4)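 Compound incubated 60 min at 37 °C with human, rat or guinea pig liver microsomes; percent parent remaining, triplicates.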

[9] = target: T1, Prostaglandin E synthase 3 (Homo sapiens) (UniProt Q15185); experiment: Inhibition of cPGES in human U937 cells assessed as decrease in PGE2 production at 10 uM using arachidonic acid as substrate relative to control; format: cell-based
T1 sequence (whole entry): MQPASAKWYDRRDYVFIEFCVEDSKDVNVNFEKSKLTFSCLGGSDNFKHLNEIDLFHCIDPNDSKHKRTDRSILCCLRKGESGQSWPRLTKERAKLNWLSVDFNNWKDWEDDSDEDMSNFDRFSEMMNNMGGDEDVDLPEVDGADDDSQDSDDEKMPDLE
Method in brief: (§5)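 Selectivity panel against other prostanoid-pathway enzymes. % inhibition values are means of at least two experiments, each in duplicate.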

[10] = Metabolic stability in guinea pig liver microsomes assessed as parent compound remaining at 1 uM after 60 mins in presence of NADPH by LC-MS/MS analysis; format: ADME, Cavia porcellus, microsome; conditions: read-out: Stability; method in brief: as §4
CYP2C9 = CYP2C9 (Homo sapiens, UniProt P11712); experiment: Inhibition of CYP2C9 in human liver microsomes at 10 uM after 20 mins in presence of NADPH by LC-MS/MS analysis; format: ADME
Chain of CYP2C9 (P11712 whole entry, canonical isoform): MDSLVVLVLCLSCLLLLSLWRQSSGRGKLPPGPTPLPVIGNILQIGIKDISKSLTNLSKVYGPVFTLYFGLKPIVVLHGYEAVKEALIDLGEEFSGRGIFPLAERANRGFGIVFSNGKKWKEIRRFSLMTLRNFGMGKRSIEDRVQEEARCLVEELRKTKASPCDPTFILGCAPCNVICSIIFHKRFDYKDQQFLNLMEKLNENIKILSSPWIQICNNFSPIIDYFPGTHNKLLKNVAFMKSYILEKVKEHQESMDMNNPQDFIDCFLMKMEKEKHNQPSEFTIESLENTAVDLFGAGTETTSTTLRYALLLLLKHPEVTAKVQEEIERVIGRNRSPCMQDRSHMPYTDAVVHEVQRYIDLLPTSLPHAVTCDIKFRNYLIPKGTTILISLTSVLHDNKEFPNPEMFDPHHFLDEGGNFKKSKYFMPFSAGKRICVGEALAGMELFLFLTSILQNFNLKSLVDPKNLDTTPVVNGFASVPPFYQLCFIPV
Method in brief: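 Percent inhibition of each CYP isoform by test compound at 10 µM, compared with a no-inhibitor control. Run in triplicate.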

[11] = Protein binding in dog plasma at 10 uM after 5 hrs by equilibrium dialysis based LC-MS/MS analysis; format: ADME, cell-free, Canis lupus familiaris; conditions: read-out: PPB (converted)
Method in brief: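 Equilibrium dialysis at 10 μM compound; result expressed as percent bound.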

hERG (KCNH2) = hERG (KCNH2) (Homo sapiens, UniProt Q12809); experiment: Inhibition of human ERG at 10 uM by patch clamp assay relative to control
Chain of hERG (KCNH2) (Q12809 whole entry): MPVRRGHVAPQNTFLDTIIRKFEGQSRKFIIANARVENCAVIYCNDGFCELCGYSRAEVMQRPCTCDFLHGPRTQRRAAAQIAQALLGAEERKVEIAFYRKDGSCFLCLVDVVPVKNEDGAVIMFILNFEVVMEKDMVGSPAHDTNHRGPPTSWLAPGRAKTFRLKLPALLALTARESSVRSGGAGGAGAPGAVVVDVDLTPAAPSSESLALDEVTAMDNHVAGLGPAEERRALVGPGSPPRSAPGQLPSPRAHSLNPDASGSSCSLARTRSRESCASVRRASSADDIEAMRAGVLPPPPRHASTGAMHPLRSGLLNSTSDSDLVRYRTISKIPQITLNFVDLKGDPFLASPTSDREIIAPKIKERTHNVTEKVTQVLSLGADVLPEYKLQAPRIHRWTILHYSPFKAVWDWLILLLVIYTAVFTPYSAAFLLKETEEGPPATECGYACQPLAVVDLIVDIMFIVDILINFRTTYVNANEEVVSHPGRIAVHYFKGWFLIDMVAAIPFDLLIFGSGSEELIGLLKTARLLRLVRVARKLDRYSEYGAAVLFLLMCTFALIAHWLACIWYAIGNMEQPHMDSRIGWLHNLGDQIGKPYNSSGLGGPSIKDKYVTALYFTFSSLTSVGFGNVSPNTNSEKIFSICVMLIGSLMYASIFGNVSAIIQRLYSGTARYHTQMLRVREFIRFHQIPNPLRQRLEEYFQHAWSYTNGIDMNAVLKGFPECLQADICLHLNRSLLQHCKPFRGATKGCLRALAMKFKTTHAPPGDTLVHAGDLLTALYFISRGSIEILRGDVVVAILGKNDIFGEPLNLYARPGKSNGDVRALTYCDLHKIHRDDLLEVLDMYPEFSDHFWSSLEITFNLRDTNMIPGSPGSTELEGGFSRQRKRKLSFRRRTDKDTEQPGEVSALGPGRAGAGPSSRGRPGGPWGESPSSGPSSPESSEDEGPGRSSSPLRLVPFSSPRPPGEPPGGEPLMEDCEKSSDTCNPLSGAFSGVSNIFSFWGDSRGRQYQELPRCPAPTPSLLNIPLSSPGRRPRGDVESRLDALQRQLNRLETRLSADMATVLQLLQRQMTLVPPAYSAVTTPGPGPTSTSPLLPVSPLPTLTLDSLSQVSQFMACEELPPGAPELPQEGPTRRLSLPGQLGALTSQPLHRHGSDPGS
Method in brief: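 hERG current measured by patch clamp with test compound at 10 µM; result given as % inhibition.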

[12] = Apparent passive permeability of the compound by PAMPA; format: ADME
Method in brief: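 Passive permeability by PAMPA, using a 2% lecithin in dodecane membrane. Run in triplicate.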

[13] = Inhibition of human U937 cells-derived COX1 assessed as decrease in PGE2 production at 10 uM using arachidonic acid as substrate preincubated for 15 mins prior to substrate addition for 5 mins relative to control; conditions: COX1 derived from U937 cells, probe arachidonic acid; method in brief: as §5
[14] = target: Prostaglandin E synthase 2 (Homo sapiens) (UniProt Q9H7Z7); experiment: Inhibition of mPGES2 in A23187-stimulated human THP1 cells assessed as decrease in PGE2 production at 10 uM using arachidonic acid as substrate relative to control; method in brief: as §5
Chain of Prostaglandin E synthase 2 (Homo sapiens) (Q9H7Z7 whole entry): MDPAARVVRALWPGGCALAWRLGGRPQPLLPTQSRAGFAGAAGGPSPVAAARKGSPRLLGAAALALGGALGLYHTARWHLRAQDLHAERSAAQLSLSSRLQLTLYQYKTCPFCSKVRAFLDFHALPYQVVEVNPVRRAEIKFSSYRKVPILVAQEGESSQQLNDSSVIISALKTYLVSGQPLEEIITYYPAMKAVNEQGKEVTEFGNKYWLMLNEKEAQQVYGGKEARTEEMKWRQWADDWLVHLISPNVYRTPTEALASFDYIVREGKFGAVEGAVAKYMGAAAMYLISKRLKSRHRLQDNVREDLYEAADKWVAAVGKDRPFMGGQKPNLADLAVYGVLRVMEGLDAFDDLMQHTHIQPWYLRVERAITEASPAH

[15] = target: Hematopoietic prostaglandin D synthase (Homo sapiens) (UniProt O60760); experiment: Inhibition of PGDS (unknown origin) at 10 uM relative to control; method in brief: as §5
Chain of Hematopoietic prostaglandin D synthase (Homo sapiens) (O60760 whole entry): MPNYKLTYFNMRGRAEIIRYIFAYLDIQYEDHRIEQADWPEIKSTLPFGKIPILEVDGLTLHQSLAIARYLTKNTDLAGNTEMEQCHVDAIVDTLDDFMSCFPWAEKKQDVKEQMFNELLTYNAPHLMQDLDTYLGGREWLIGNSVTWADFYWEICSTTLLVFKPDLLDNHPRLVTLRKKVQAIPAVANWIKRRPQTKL

[16] = Inhibition of guinea pig mPGES1 expressed in CHO cells assessed as reduction in PGE2 production using PGH2 as substrate incubated for 10 mins followed by substrate addition measured for 1 min; set-up: species or system Cavia porcellus
Method in brief: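 Guinea pig mPGES-1 enzyme assay, run the same way as the human enzyme assay. IC50 for inhibition of PGE2 formation, read from curves built on at least two experiments, each in duplicate.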

[17] = Inhibition of mPGES1 in guinea pig whole blood assessed as reduction in LPS-induced PGE2 production measured after 20 to 24 hrs; conditions: Cavia porcellus
Method in brief: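 Guinea pig whole blood stimulated with LPS. […] At least two experiments, each in duplicate.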

Prostaglandin E synthase = target: T2, Prostaglandin E synthase (Canis lupus familiaris, UniProt A0SYQ0); experiment: Inhibition of mPGES1 in dog whole blood assessed as reduction in LPS-induced PGE2 production measured after 20 to 24 hrs
T2 sequence (A0SYQ0 whole entry): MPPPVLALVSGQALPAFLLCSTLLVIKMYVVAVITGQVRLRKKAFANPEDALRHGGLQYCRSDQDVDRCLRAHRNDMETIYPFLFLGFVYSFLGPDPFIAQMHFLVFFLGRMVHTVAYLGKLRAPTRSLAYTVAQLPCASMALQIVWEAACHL
Method in brief: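 Dog whole blood stimulated with LPS. […] At least two experiments, each in duplicate; run by an external contract lab.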

CHO = experiment: Inhibition of rat mPGES1 expressed in CHO cells assessed as reduction in PGE2 production at 10 uM using PGH2 as substrate incubated for 10 mins followed by substrate addition measured for 1 min relative to control; format: cell-based
Method in brief: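 Rodent enzyme protocol run as for the human and guinea pig mPGES-1 enzyme assays; single-concentration percent inhibition.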

[18] = Cmax in Dunkin-Hartley guinea pig at 10 mg/kg, po; format: ADME, organism-based, Cavia porcellus; set-up: dose 10 mg/kg, route oral; conditions: in vivo
Method in brief: (§6)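 Single oral dose of 10 mg/kg. Cmax and AUC0-24 taken from the oral arm. Rat: male Sprague-Dawley, dosed in 0.5% methylcellulose suspension, mean ± SD (n = 3). Guinea pig: 20% NMP + 0.5% MC suspension, mean ± SD (n = 3). Dog and cynomolgus monkey: 2.5 μL/mL Tween 80 + 0.5 (w/v) MC suspension.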

[19] = Cmax in Beagle dog at 10 mg/kg, po; format: ADME, organism-based, Canis lupus familiaris; set-up: dose 10 mg/kg, route oral; conditions: in vivo; method in brief: as §6

Structure (SMILES)	half-life [1] [h]	Tmax [2] [h]	Tmax [3] [h]	bioavailability [4] [%]	Vd [5] [L/kg]	Vd [6] [L/kg]	half-life [7] [h]	remaining at 1 h, 1 µM [8] [%]	inhibition [9] [%]	remaining at 1 h, 1 µM [10] [%]	inhibition at 20 min, 10 µM (CYP2C9) [%]	fraction unbound at 5 h, 10 µM [11]	inhibition at 10 µM (hERG (KCNH2)) [%]	Papp [12] [×10⁻⁶ cm/s]	inhibition at 5 min, 10 µM [13] [%]	inhibition [14] [%]	inhibition [15] [%]	IC50 [16] [nM]	IC50 [17] [nM]	inhibition (CHO) [%]	other results
CC1(C)Cc2c(c(C(=O)Nc3ccc(C(F)(F)F)cn3)cc3nc(Nc4c(Cl)cccc4Cl)[nH]c23)O1	2.7	12	4	43	4.1	3.77	5.3	88	0	71	56	0.008	5.4	0.63	7.8	7.8	15.1	12	259	7.1	IC50 (Prostaglandin E synthase): 3540 nM; Cmax [18]: 91 ng/mL; Cmax [19]: 336 ng/mL
CC1(C)Cc2c(c(C(=O)Nc3ccc(F)c(C(F)(F)F)c3)cc3nc(Nc4c(F)cccc4Cl)[nH]c23)O1	4	2	2	91	1.83	3.85	6.45	91	0	100	48	0.009	3.8	0.33	8.27	11.6	0	24	465	10.5	IC50 (Prostaglandin E synthase): 6220 nM; Cmax [18]: 361 ng/mL; Cmax [19]: 492 ng/mL
Cc1cccc(Cl)c1Nc1nc2cc(C(=O)Nc3cc(C(F)F)ccc3F)c3c(c2[nH]1)CC(C)(C)O3								87	11	60	28		11.8		38.2	3.8	27.6	46	222	0.7	
CC1(C)Cc2c(c(C(=O)Nc3cc(C(F)(F)F)ccc3F)cc3nc(Nc4c(F)cccc4Cl)[nH]c23)O1								96	4.2	79	35		5.8	0.62	14.7	13.5	5.8	14	204	11.7	
Cc1cccc(Cl)c1Nc1nc2cc(C(=O)Nc3cc(C(F)(F)F)ccc3F)c3c(c2[nH]1)CC(C)(C)O3	7	1	4	14	2.1	4.84	12	97	21.1	46	15	0.003	12.3	1.34	14.6	23.5	19.5	19	340	0	IC50 (Prostaglandin E synthase): 3030 nM; Cmax [18]: 80 ng/mL; Cmax [19]: 843 ng/mL
Cn1c(Nc2c(F)cccc2Cl)nc2cc(C(=O)Nc3cccc(C(F)(F)F)c3)c3c(c21)CC(C)(C)O3								89	24	51	19		26.5		19.7	7.9	16.5	4.3	188	3.4	
